# According to ChEMBL document CHEMBL1121519, “Basic antiinflammatory compounds. N,N',N''-Trisubstituted guanidines” (J Med Chem, 1980):
# Assays:
# [1] = target: Cyclooxygenase (Bos taurus) (UniProt O62664+O62698); experiment: Inhibition of prostaglandin synthetase in bovine seminal vesicle microsomes using Beckman liquid scintillation counter at 10 e-5 M; details: Microsome
# [2] = Lethal dose in mice determined by Litchfield and Wilcoxon methods after peroral administration.; type: toxicity, organism-based; details: mouse, in vivo, po
# Summary of the method: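 Median lethal dose found after oral dosing of mice, four mice per dose level, and calculated by the Litchfield–Wilcoxon method.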
# [3] = system: Rattus norvegicus; experiment: Percent inhibition of carrageenan paw edema in rat, administered orally at a dose of one tenth of oral lethal dose in mice; type: functional
# Summary of the method: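 1 h later, 0.1 mL of 1% carrageenan was injected into the right hind-paw plantar tissue. Paw swelling was measured by mercury-displacement plethysmometry 3 h after carrageenan, compared with controls.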
SMILES,inhibition [1] [%],LD50 [2] [mg/kg],Inhibition [3] [%]
Cc1ccc2cccc(N/C(=N\C(C)(C)C)Nc3nccs3)c2n1,7,> 1000,4
CCc1cc(N/C(=N/C2CCCCC2)Nc2nccs2)c2ccccc2n1,67,> 1000,24
CC(C)(C)/N=C(\Nc1ccc(Cl)cn1)Nc1nccs1,1,> 1000,31
CC(C)c1cc(N/C(=N/C(C)(C)C)Nc2nccs2)c2ccccc2n1,12.4,> 1000,31
CCOC(=O)c1cnc(/N=C(\Nc2cc(C)nc3ccccc23)NC(C)(C)C)s1,15.8,> 1000,16
Cc1cc(N/C(=N/C(C)(C)C)NCCO)c2ccccc2n1,2.8,600,40
CC(C)(C)/N=C(\Nc1ccc2ccccc2n1)Nc1nccs1,–,> 1000,32
CCCCC(CC)C/N=C(/Nc1nccs1)Nc1cc(C)nc2ccccc12 (configuration not stated),2.1,> 1000,28
Cc1cc(N/C(=N/C(C)(C)C)Nc2nc(C)c(C)s2)c2ccccc2n1,64.2,> 1000,19
CCC(C)(C)/N=C(\Nc1cccnc1)Nc1nccs1,0,> 1000,82
CC(C)CC(C)(C)/N=C(\Nc1ccncc1)Nc1nccs1,1.1,800,22
CC/N=C(/Nc1nccs1)Nc1cc(C)nc2ccccc12,8,100,56
Cc1cc(N/C(=N/C(C)(C)C)Nc2nnc(S)s2)c2ccccc2n1,6,> 1000,16
CC(C)(C)/N=C(\Nc1nccs1)Nc1cc(-c2ccccc2)nc2ccccc12,< 10,> 1000,40
Cc1cc(N/C(=N\C(C)C(C)(C)C)Nc2nccs2)c2ccccc2n1 (configuration not stated),4,> 1000,36
Cc1cc(N/C(=N/C2CCCCC2)Nc2nncs2)c2ccccc2n1,15.1,250,40
Cc1cc(N/C(=N/CC2CCCCC2)Nc2nccs2)c2ccccc2n1,21,> 1000,50
CC(C)(C)/N=C(\Nc1cnc2ccccc2c1)Nc1nccs1,-1,> 1000,36
Cc1cc(N/C(=N/C23C[C@H]4C[C@@H](C2)C[C@@H](C3)C4)Nc2nccs2)c2ccccc2n1,32,> 1000,17
Cc1cc(N/C(=N/C2CCCCC2)Nc2nc(C(=O)O)cs2)c2ccccc2n1,2.9,> 1000,9
CC(C)(C)/N=C(/Nc1nccs1)Nc1cccc2cccnc12,4.3,> 1000,8
Cc1ccc2nc(C)cc(N/C(=N/C(C)(C)C)Nc3nccs3)c2c1,-7.5,> 1000,42
Cc1cc(N/C(=N\C2CCCC2)Nc2nccs2)c2ccccc2n1,58.7,600,52
Cc1cc(N/C(=N/C2CCCCC2)Nc2ccccn2)c2ccccc2n1,0.4,> 1000,23
Cc1cc(N/C(=N/C(C)(C)C)Nc2nc3ccccc3s2)c2ccccc2n1,51.8,> 1000,18
Cc1cc(N/C(=N\C(C)(C)CC(C)(C)C)Nc2nccs2)c2ccccc2n1,49.3,> 1000,25

SMILES,inhibition [1] [%],LD50 [2] [mg/kg],Inhibition [3] [%]
Cc1cc(N/C(=N/C(C)(C)C)Nc2ccccn2)c2ccccc2n1,30.1,> 1000,36
Cc1cc(N/C(=N/C2CCCCC2)Nc2ccccc2)c2ccccc2n1,10,300,38
Cc1cc(N/C(=N/CC(C)C)Nc2nccs2)c2ccccc2n1,18,1000,57
Cc1cc(N/C(=N\C(C)(C)C)Nc2nccs2)ccn1,14.9,250,13
Cc1cc(N/C(=N/C2CCCC(C)C2C)Nc2nccs2)c2ccccc2n1.Cl (configuration not stated),7,> 1000,47
CC(C)(C)/N=C(\Nc1nccs1)Nc1ccnc2ccccc12,23.8,> 1000,29
CC(C)(C)/N=C(\Nc1ccncc1)Nc1nccs1,–,300,15
Cc1cc(N/C(=N/C2CCCCC2)Nc2nnc(C)s2)c2ccccc2n1,36.2,> 1000,56
Cc1cc(N/C(=N/C2CCCCC2)Nc2c(C)noc2C)c2ccccc2n1,19.3,> 1000,17
Cc1cc(NC(=N)NC2CCCCC2)c2ccccc2n1,–,> 1000,–
CC(C)(C)/N=C(\Nc1nccs1)Nc1ccnc2cc(C(F)(F)F)ccc12,–,> 1000,32
CCCc1cc(N/C(=N/C2CCCCC2)Nc2nccs2)c2ccccc2n1,56,> 1000,54
CCCc1cc(N/C(=N/C(C)(C)C)Nc2nccs2)c2ccccc2n1,74.1,600,51
CC(C)(C)/N=C(/Nc1nccs1)Nc1nccc2ccccc12,3.4,> 1000,18
CC(C)(C)/N=C(/Nc1nccs1)Nc1cccc2c(O)cccc12,–,> 1000,22
Cc1cc(N/C(=N/C2CCC(C)CC2)Nc2nccs2)c2ccccc2n1 (configuration not stated),12.6,> 1000,39
CC(C)Cc1cc(N/C(=N/C2CCCCC2)Nc2nccs2)c2ccccc2n1,11,> 1000,40
Cc1ccc2nccc(N/C(=N/C3CCCCC3)Nc3nccs3)c2c1,7.2,> 1000,12
c1ccc2c(N/C(=N/C3CCCCC3)Nc3nccs3)ccnc2c1,21.2,> 1000,46
Cc1ccc2cc(N/C(=N\C(C)(C)C)Nc3nccs3)ccc2n1,3.7,> 1000,43
Cc1cc(N/C(=N/C(C)(C)C)Nc2ccccc2)c2ccccc2n1,43.9,40,34
CC(C)Cc1cc(N/C(=N/C(C)(C)C)Nc2nccs2)c2ccccc2n1,20,600,33
COc1cc(N/C(=N\C(C)(C)C)Nc2nccs2)c2ncccc2c1,5,> 1000,–
CC(C)c1cc(N/C(=N/C2CCCCC2)Nc2nccs2)c2ccccc2n1,0,> 1000,36
Cc1cc(N/C(=N/C2CCCCC2)Nc2ncc(C(=O)O)s2)c2ccccc2n1,8.4,> 1000,30
Cc1cc(N/C(=N/C(C)(C)C)Nc2cnccn2)c2ccccc2n1,–,> 1000,–
